Test results: ChEMBL document CHEMBL2203029, “Discovery and Structural Modification of 1-Phenyl-3-(1-phenylethyl)urea Derivatives as Inhibitors of Complement” (ACS Med Chem Lett, 2012)
Values after ≈ are worked out from the molar mass of the structure shown. Active and inactive are the calls of the source. The calls are words filed in the database; no cut-off is given here.

System: not listed separately
Experiment: Inhibition of lectin pathway in human serum assessed as inhibition of C9 deposition at 10 ug/mL incubated for 1 hr by ELISA
Assay type: cell-free

inhibition	SMILES
90%	COc1ccc(NC(=O)N[C@@H](C)c2ccccc2)cc1OCCCC(C)C

Organism: Homo sapiens
Experiment: Inhibition of alternative complement system in human serum assessed as inhibition of C9 deposition at 10 ug/mL incubated for 1 hr by ELISA
Assay type: cell-free

inhibition	SMILES
90%	COc1ccc(NC(=O)N[C@@H](C)c2ccccc2)cc1OCCCC(C)C

Organism: Homo sapiens
Experiment: Inhibition of classical complement system in human serum assessed as inhibition of C9 deposition at 10 ug/mL incubated for 1 hr by ELISA
Assay type: cell-free

inhibition	SMILES
90%	COc1ccc(NC(=O)N[C@@H](C)c2ccccc2)cc1OCCCC(C)C

System: not listed separately
Experiment: Inhibition of lectin pathway in human serum assessed as inhibition of C9 deposition incubated for 1 hr by ELISA
Assay type: cell-free
Outline: (§1)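 Normal human serum was added to coated plates and incubated with a range of inhibitor concentrations. The coating set the pathway: IgM for the classical pathway, mannan for the lectin pathway, and zymosan for the alternative pathway. C3, C4 and C9 deposition were then measured on the plates.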

IC50	SMILES
4.46 µg/mL (≈ 12 µM)	COc1ccc(NC(=O)N[C@@H](C)c2ccccc2)cc1OCCCC(C)C

System: not listed separately
Experiment: Inhibition of alternative complement system in human serum assessed as inhibition of C9 deposition incubated for 1 hr by ELISA
Assay type: cell-free
Outline: as §1

IC50	SMILES
3.59 µg/mL (≈ 9.69 µM)	COc1ccc(NC(=O)N[C@@H](C)c2ccccc2)cc1OCCCC(C)C

System: not listed separately
Experiment: Inhibition of classical complement system in human serum assessed as inhibition of C9 deposition incubated for 1 hr by ELISA
Assay type: cell-free
Outline: as §1

IC50	SMILES
3.68 µg/mL (≈ 9.93 µM)	COc1ccc(NC(=O)N[C@@H](C)c2ccccc2)cc1OCCCC(C)C

System: not listed separately
Experiment: Inhibition of lectin pathway in human serum assessed as inhibition of C4 activation incubated for 1 hr by ELISA
Assay type: cell-free
Outline: as §1

inhibition	SMILES
inactive	COc1ccc(NC(=O)N[C@@H](C)c2ccccc2)cc1OCCCC(C)C

Organism: Homo sapiens
Experiment: Inhibition of alternative complement system in human serum assessed as inhibition of C4 activation incubated for 1 hr by ELISA
Assay type: cell-free
Outline: as §1

inhibition	SMILES
inactive	COc1ccc(NC(=O)N[C@@H](C)c2ccccc2)cc1OCCCC(C)C

System: not listed separately
Experiment: Inhibition of lectin pathway in human serum assessed as inhibition of C3 activation incubated for 1 hr by ELISA
Assay type: cell-free
Outline: as §1

inhibition	SMILES
inactive	COc1ccc(NC(=O)N[C@@H](C)c2ccccc2)cc1OCCCC(C)C

Organism: Homo sapiens
Experiment: Inhibition of classical complement system in human serum assessed as inhibition of C4 activation incubated for 1 hr by ELISA
Assay type: cell-free
Outline: as §1

inhibition	SMILES
inactive	COc1ccc(NC(=O)N[C@@H](C)c2ccccc2)cc1OCCCC(C)C

Organism: Homo sapiens
Experiment: Inhibition of alternative complement system in human serum assessed as inhibition of C3 activation incubated for 1 hr by ELISA
Assay type: cell-free
Outline: as §1

inhibition	SMILES
inactive	COc1ccc(NC(=O)N[C@@H](C)c2ccccc2)cc1OCCCC(C)C

Organism: Homo sapiens
Experiment: Inhibition of classical complement system in human serum assessed as inhibition of C3 activation incubated for 1 hr by ELISA
Assay type: cell-free
Outline: as §1

inhibition	SMILES
inactive	COc1ccc(NC(=O)N[C@@H](C)c2ccccc2)cc1OCCCC(C)C

Organism: Homo sapiens
Experiment: Inhibition of complement system in human fetal serum assessed as inhibition of hemolysis at 100 ug/mL incubated for 1 hr by spectrophotometric analysis

SMILES	inhibition
CCCCCCCCCCOc1cc(NC(=O)N[C@@H](C)c2ccccc2)ccc1OC	inactive
COc1ccc(NC(=O)N(C)Cc2ccccc2)cc1OC	43.8%
CCCCCCCCCCCCOc1cc(NC(=O)N[C@@H](C)c2ccccc2)ccc1OC	inactive
COc1cc(NC(=O)N[C@@H](C)c2ccccc2)ccc1OCCNC(=O)OC(C)(C)C	inactive
COc1cccc(NC(=O)N[C@@H](C)c2ccccc2)c1	inactive
COc1cc(NC(=O)N[C@@H](C)c2ccccc2)ccc1OCc1ccccc1	inactive
COc1ccc(NC(=O)NCc2cccc(-c3ccccc3)c2)cc1OC	inactive
COc1ccc(NC(=O)N[C@@H](C)c2ccccc2)cc1	inactive
COc1ccc(NC(=O)NCc2cccc3ccccc23)cc1OC	inactive
C[C@H](NC(=O)Nc1ccccc1)c1ccccc1	inactive
COc1ccc(NC(=O)N[C@H](C)c2ccccc2)cc1OC	16.9%
COc1ccc(N(C)C(=O)N(C)[C@@H](C)c2ccccc2)cc1OCCCC(C)C	inactive
CCOC(=O)COc1ccc(NC(=O)N[C@@H](C)c2ccccc2)cc1OC	inactive
C[C@H](NC(=O)Nc1ccc(Cl)cc1)c1ccccc1	inactive
COc1ccc(NC(=O)N[C@@H](C)c2ccccc2)cc1OCc1ccccc1	32.7%
COc1ccc(NC(=O)N[C@@H](C)c2ccccc2)cc1O	35.3%
COc1cc(NC(=O)N[C@@H](C)c2ccccc2)ccc1O	14.6%
COc1ccc(NC(=O)N[C@@H](C)c2ccccc2)cc1OCCN1CCCC1	inactive
CCOc1ccc(NC(=O)N[C@@H](C)c2ccccc2)cc1OC	inactive
C=CCOc1ccc(NC(=O)N[C@@H](C)c2ccccc2)cc1OC	inactive
C[C@H](NC(=O)Nc1cccnc1)c1ccccc1	inactive

System: not listed separately
Experiment: (§2) Inhibition of complement system in human fetal serum assessed as inhibition of hemolysis incubated for 1 hr by spectrophotometric analysis

SMILES	IC50
COc1ccc(NC(=O)N[C@@H](C)c2ccccc2)cc1OCCCC(C)C	13 nM
COc1ccc(N(CCCO)C(=O)N[C@@H](C)c2ccccc2)cc1OCCCC(C)C	1580 nM
COc1ccc(NC(=O)N[C@@H](C)c2ccc(C#N)cc2)cc1OCCCC(C)C	1260 nM
COC(=O)c1ccc([C@H](C)NC(=O)Nc2ccc(OC)c(OCCCC(C)C)c2)cc1	535 nM
C=CCOc1cc(NC(=O)N[C@@H](C)c2ccccc2)ccc1OC	1750 nM
COc1ccc(NC(=O)N(CCCN)[C@@H](C)c2ccccc2)cc1OCCCC(C)C	7160 nM
CCCCCOc1cc(NC(=O)N[C@@H](C)c2ccccc2)ccc1OC	19 nM
COc1ccc(NC(=O)N[C@@H](C)c2cccc(O)c2)cc1OCCCC(C)C	77 nM
COc1ccc(NC(=O)N[C@@H](C)c2ccc(C(=O)O)cc2)cc1OCCCC(C)C	761 nM
COc1ccc(NC(=O)N[C@@H](C)c2ccc(Br)cc2)cc1OCCCC(C)C	3390 nM
CCOC(=O)COc1cc(NC(=O)N[C@@H](C)c2ccccc2)ccc1OC	6200 nM
CCCOc1cc(NC(=O)N[C@@H](C)c2ccccc2)ccc1OC	353 nM
COc1ccc(NC(=O)N(CCCO)[C@@H](C)c2ccccc2)cc1OCCCC(C)C	223 nM
COc1ccc(NC(=O)N[C@@H](C)c2cccc(Br)c2)cc1OCCCC(C)C	1320 nM
CCC#CCOc1cc(NC(=O)N[C@@H](C)c2ccccc2)ccc1OC	244 nM
C=C(C)COc1cc(NC(=O)N[C@@H](C)c2ccccc2)ccc1OC	7900 nM
COc1ccc(NC(=O)N[C@@H](C)c2ccccc2)cc1OCC(C)C	870 nM
COCCOc1cc(NC(=O)N[C@@H](C)c2ccccc2)ccc1OC	2000 nM
COc1ccc(NC(=O)N(CCO)[C@@H](C)c2ccccc2)cc1OCCCC(C)C	323 nM
COc1ccc(NC(=O)N(CC(O)CO)[C@@H](C)c2ccccc2)cc1OCCCC(C)C (some centres not stated)	368 nM
COc1ccc(NC(=O)N[C@@H](C)c2ccccc2)cc1OCC1CCCN(C)C1 (some centres not stated)	3200 nM
COc1ccc(NC(=O)N[C@@H](C)c2ccccc2)cc1OCCN1CCCCC1	35500 nM
CCCCOc1cc(NC(=O)NC(CC)c2ccccc2)ccc1OC (configuration not stated)	420 nM

SMILES	IC50
C#CCOc1cc(NC(=O)N[C@@H](C)c2ccccc2)ccc1OC	8300 nM
COc1ccc(NC(=O)N[C@@H](C)c2ccccc2)cc1OCC1CCCCC1	468 nM
CCCCCCOc1cc(NC(=O)N[C@@H](C)c2ccccc2)ccc1OC	17 nM
COc1ccc(NC(=O)N[C@@H](C)c2ccc([N+](=O)[O-])cc2)cc1OCCCC(C)C	1690 nM
COc1ccc(NC(=O)N[C@@H](C)c2ccccc2)cc1OCCC(C)C	630 nM
COc1ccc(NC(=O)N[C@@H](C)c2ccc(F)cc2)cc1OCCCC(C)C	402 nM
CC#CCOc1cc(NC(=O)N[C@@H](C)c2ccccc2)ccc1OC	1590 nM
COc1ccc(NC(=O)N(C)[C@@H](C)c2ccccc2)cc1OCCCC(C)C	19 nM
COc1ccc(NC(=O)N[C@@H](C)c2ccc(O)cc2)cc1OCCCC(C)C	139 nM
COc1ccc(NC(=O)N[C@@H](C)c2ccc(C)cc2)cc1OCCCC(C)C	327 nM
COc1ccc(NC(=O)N[C@@H](C)c2ccccc2[N+](=O)[O-])cc1OCCCC(C)C	368 nM
CCOc1cc(NC(=O)N[C@@H](C)c2ccccc2)ccc1OC	2860 nM
COc1ccc(NC(=O)N[C@@H](C)c2ccccc2)cc1OC	50000 nM
CCCCCOc1cccc(NC(=O)N[C@@H](C)c2ccccc2)c1	3200 nM
CCCCOc1cc(NC(=O)N[C@@H](C)c2ccccc2)ccc1OC	33 nM
CCCCCCCCOc1cc(NC(=O)N[C@@H](C)c2ccccc2)ccc1OC	1290 nM
N=C(N)c1cc2ccc(OC(=O)c3cccs3)cc2s1	10 nM
CCCCOc1cc(NC(=O)N2CCCC2c2ccccc2)ccc1OC (configuration not stated)	105 nM
COc1ccc(NC(=O)N[C@@H](C)c2ccccc2)cc1OC(C)C	10600 nM
CCCCCCCOc1cc(NC(=O)N[C@@H](C)c2ccccc2)ccc1OC	780 nM
COc1ccc(N(C)C(=O)N[C@@H](C)c2ccccc2)cc1OCCCC(C)C	540 nM
CCCCCOc1cc(NC(=O)N[C@@H](C)c2ccccc2)cc(OC)c1	270 nM

Organism: Homo sapiens
Experiment: as §2

SMILES	inhibition
CCCCOc1cc(NC(=O)NC2CCc3ccccc32)ccc1OC (configuration not stated)	inactive
CCCCOc1cc(NC(=O)N2CCCCC2c2ccccc2)ccc1OC (configuration not stated)	inactive
CCCCCOc1cc(OC)ccc1NC(=O)N[C@@H](C)c1ccccc1	inactive
CCCCCOc1cc(OC)c(NC(=O)N[C@@H](C)c2ccccc2)c(OC)c1	inactive
CCCCCOc1ccc(OC)cc1NC(=O)N[C@@H](C)c1ccccc1	inactive
CCCCOc1cc(NC(=O)NCC(C)c2ccccc2)ccc1OC (configuration not stated)	inactive
CCCCOc1cc(NC(=O)NCCC(C)c2ccccc2)ccc1OC (configuration not stated)	inactive
CCCCCOc1ccccc1NC(=O)N[C@@H](C)c1ccccc1	inactive

Organism: Homo sapiens
Experiment: Inhibition of complement system in human fetal serum assessed as inhibition of hemolysis at 10 ug/mL incubated for 1 hr by spectrophotometric analysis

SMILES	inhibition
COc1ccc(NC(=O)N[C@@H](C)c2ccc(C(F)(F)F)cc2)cc1OCCCC(C)C	inactive
